Measurements reported in ChEMBL document CHEMBL4834429, “Discovery of Nanomolar Melanocortin-3 Receptor (MC3R)-Selective Small Molecule Pyrrolidine Bis-Cyclic Guanidine Agonist Compounds Via a High-Throughput "Unbiased" Screening Campaign” (J Med Chem, 2021).

Columns and labels:
Assay type in all cases: functional, cell-based
Melanocortin receptor 4 [1] = molecular target: T1, Melanocortin receptor 4 (Mus musculus, UniProt P56450); experiment: Antagonist activity at mouse melanocortin receptor 4 expressed in HEK293 cells assessed as inhibition of NDP-MSH-induced intracellular cAMP accumulation incubated for 24 hrs by beta-galactosidase reporter gene assay; settings: read-out: pA2 (converted)
T1 sequence (P56450 whole entry): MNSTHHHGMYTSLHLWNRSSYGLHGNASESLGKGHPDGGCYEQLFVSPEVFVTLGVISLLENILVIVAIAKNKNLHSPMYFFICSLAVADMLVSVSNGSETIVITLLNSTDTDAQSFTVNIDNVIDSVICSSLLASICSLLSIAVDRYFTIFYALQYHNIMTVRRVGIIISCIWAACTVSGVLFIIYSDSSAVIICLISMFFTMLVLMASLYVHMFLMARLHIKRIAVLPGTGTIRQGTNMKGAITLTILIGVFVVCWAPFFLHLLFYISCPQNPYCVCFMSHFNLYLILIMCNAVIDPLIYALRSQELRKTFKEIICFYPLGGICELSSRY

[2] = molecular target: Melanocyte-stimulating hormone receptor (Mus musculus) (UniProt Q01727); experiment: Agonist activity at mouse melanocortin receptor 1 expressed in HEK293 cells assessed as stimulation of intracellular cAMP accumulation at 10 uM incubated for 24 hrs by beta-galactosidase reporter gene assay relative to control
Chain of Melanocyte-stimulating hormone receptor (Mus musculus) (Q01727 whole entry, looked up): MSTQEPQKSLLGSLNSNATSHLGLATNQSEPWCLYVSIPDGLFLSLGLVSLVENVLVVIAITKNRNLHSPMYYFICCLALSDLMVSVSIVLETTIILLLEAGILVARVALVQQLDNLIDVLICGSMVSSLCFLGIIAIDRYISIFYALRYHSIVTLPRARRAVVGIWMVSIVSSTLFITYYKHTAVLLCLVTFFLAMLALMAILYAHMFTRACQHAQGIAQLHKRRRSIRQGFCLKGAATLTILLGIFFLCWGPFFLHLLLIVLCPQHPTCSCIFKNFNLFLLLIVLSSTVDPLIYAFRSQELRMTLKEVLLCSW
How it was run: (§1)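 After lysis, ONPG hydrolysis was read at 405 nm and normalized to Bradford protein and maximal NDP-MSH response. Duplicates, ≥3 independent experiments; 100 μM dropped from fits where toxic.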

Melanocortin receptor 5 = Melanocortin receptor 5 (Mus musculus, UniProt P41149); experiment: Agonist activity at mouse melanocortin receptor 5 expressed in HEK293 cells assessed as stimulation of intracellular cAMP accumulation incubated for 24 hrs by beta-galactosidase reporter gene assay
Chain of Melanocortin receptor 5 (P41149 whole entry): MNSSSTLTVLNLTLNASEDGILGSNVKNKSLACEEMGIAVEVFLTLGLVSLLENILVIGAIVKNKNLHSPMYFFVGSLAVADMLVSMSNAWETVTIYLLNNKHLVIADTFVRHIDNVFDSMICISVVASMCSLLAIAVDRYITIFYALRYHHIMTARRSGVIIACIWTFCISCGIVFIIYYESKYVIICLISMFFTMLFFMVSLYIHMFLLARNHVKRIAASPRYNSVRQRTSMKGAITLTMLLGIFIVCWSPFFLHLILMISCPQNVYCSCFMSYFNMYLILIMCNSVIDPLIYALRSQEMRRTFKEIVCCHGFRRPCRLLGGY

Melanocortin receptor 3 = Melanocortin receptor 3 (Mus musculus, UniProt P33033); experiment: Agonist activity at mouse melanocortin receptor 3 expressed in HEK293 cells assessed as stimulation of intracellular cAMP accumulation incubated for 24 hrs by beta-galactosidase reporter gene assay
Chain of Melanocortin receptor 3 (P33033 whole entry): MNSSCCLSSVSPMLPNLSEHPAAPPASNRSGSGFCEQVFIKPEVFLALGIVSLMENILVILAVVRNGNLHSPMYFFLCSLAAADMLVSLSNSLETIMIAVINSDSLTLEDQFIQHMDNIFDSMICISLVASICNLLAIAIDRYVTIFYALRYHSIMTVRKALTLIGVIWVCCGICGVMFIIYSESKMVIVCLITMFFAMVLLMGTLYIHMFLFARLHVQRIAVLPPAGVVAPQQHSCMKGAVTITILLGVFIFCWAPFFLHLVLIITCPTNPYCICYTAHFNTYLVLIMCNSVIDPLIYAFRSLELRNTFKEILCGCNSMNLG

[3] = molecular target: Melanocortin receptor 4 (Mus musculus) (UniProt P56450); experiment: Agonist activity at mouse melanocortin receptor 4 expressed in HEK293 cells assessed as stimulation of intracellular cAMP accumulation at 10 uM incubated for 24 hrs by beta-galactosidase reporter gene assay relative to control; how it was run: as §1
Chain of Melanocortin receptor 4 (Mus musculus) (P56450 whole entry): as the sequence (P56450 whole entry) above

[4] = molecular target: Melanocyte-stimulating hormone receptor (Mus musculus, UniProt Q01727); experiment: Agonist activity at mouse melanocortin receptor 1 expressed in HEK293 cells assessed as stimulation of intracellular cAMP accumulation incubated for 24 hrs by beta-galactosidase reporter gene assay
Chain of Melanocyte-stimulating hormone receptor (Q01727 whole entry): as the sequence (Q01727 whole entry, looked up) above

[5] = molecular target: Melanocortin receptor 3 (Mus musculus) (UniProt P33033); experiment: Agonist activity at mouse melanocortin receptor 3 expressed in HEK293 cells assessed as stimulation of intracellular cAMP accumulation at 10 uM incubated for 24 hrs by beta-galactosidase reporter gene assay relative to control; how it was run: as §1
Chain of Melanocortin receptor 3 (Mus musculus) (P33033 whole entry): as the sequence (P33033 whole entry) above

Melanocortin receptor 4 [6] = molecular target: T1, Melanocortin receptor 4; experiment: Agonist activity at mouse melanocortin receptor 4 expressed in HEK293 cells assessed as stimulation of intracellular cAMP accumulation incubated for 24 hrs by beta-galactosidase reporter gene assay; how it was run: as §1

Compound | EC50 (Melanocortin receptor 5) | EC50 (Melanocortin receptor 3) | Emax ([3]; filed as agonist) | EC50 [4] | Emax ([5]; filed as agonist) | other results
CC(C)C[C@@H]1CNC(=N)N1C[C@@H]1CCCN1C[C@@H](Cc1ccccc1)N1C[C@@H]([C@@H](C)O)N(CC23CC4CC(CC(C4)C2)C3)C1=N | 810 nM | 360 nM | 58% | – | – | Kb (Melanocortin receptor 4 [1]): 1580 nM; Emax ([2]; filed as agonist): 41%
CC(C)[C@@H]1CNC(=N)N1C[C@@H]1CCCN1C[C@@H](Cc1ccccc1)N1C[C@@H]([C@@H](C)O)N(CC2CCC(C(C)(C)C)CC2)C1=N (stereo not given in full) | 490 nM | 420 nM | – | 600 nM | – | Kb (Melanocortin receptor 4 [1]): 316 nM
CCC[C@@H]1CN([C@H](CC2CCCCC2)CN2CCC[C@H]2CN2C(=N)NC[C@H]2C(C)C)C(=N)N1CCCC(C)C | 1040 nM | – | 40% | – | 51% | Emax ([2]; filed as agonist): 51%
CC(C)C[C@@H]1CNC(=N)N1C[C@@H]1CCCN1C[C@@H](CC1CCCCC1)N1C[C@@H]([C@@H](C)O)N(CC2CCC(C(C)(C)C)CC2)C1=N (stereo not given in full) | 140 nM | 210 nM | 45% | 300 nM | – | EC50 (Melanocortin receptor 4 [6]): 270 nM
CC(C)[C@@H]1CNC(=N)N1C[C@@H]1CCCN1C[C@@H](Cc1ccccc1)N1C[C@@H](C(C)C)N(CC2CCC(C(C)(C)C)CC2)C1=N (stereo not given in full) | 600 nM | – | – | 29100 nM | 68% | –
CC(C)C[C@@H]1CNC(=N)N1C[C@@H]1CCCN1C[C@@H](Cc1ccccc1)N1C[C@@H](C(C)C)N(CC2CCC(C(C)(C)C)CC2)C1=N (stereo not given in full) | 560 nM | – | – | 6800 nM | 62% | –
CC(C)[C@@H]1CNC(=N)N1C[C@@H]1CCCN1C[C@@H](Cc1ccccc1)N1C[C@@H](C(C)C)N(CC23CC4CC(CC(C4)C2)C3)C1=N | 660 nM | 4000 nM | 54% | 47800 nM | – | –
CC(C)C[C@@H]1CNC(=N)N1C[C@@H]1CCCN1C[C@@H](CC1CCCCC1)N1C[C@@H](C(C)C)N(CC2CCC(C(C)(C)C)CC2)C1=N (stereo not given in full) | 560 nM | – | – | – | 69% | Kb (Melanocortin receptor 4 [1]): 3160 nM; Emax ([2]; filed as agonist): 54%
CC(C)C[C@@H]1CNC(=N)N1C[C@@H]1CCCN1C[C@@H](Cc1ccccc1)N1C[C@@H](C(C)C)N(CC23CC4CC(CC(C4)C2)C3)C1=N | 440 nM | – | – | 15500 nM | 67% | EC50 (Melanocortin receptor 4 [6]): 8200 nM
CC(C)C[C@@H]1CNC(=N)N1C[C@@H]1CCCN1C[C@@H](Cc1ccccc1)N1C[C@@H]([C@@H](C)O)N(CC2CCC(C(C)(C)C)CC2)C1=N (stereo not given in full) | 530 nM | 310 nM | – | – | – | Emax ([2]; filed as agonist): 58%
CC(C)[C@@H]1CNC(=N)N1C[C@@H]1CCCN1C[C@@H](CC1CCCCC1)N1C[C@@H](C(C)C)N(CC2CCC(C(C)(C)C)CC2)C1=N (stereo not given in full) | 510 nM | 4300 nM | – | 290 nM | – | Emax [3]: 28%
CC(C)[C@@H]1CNC(=N)N1C[C@@H]1CCCN1C[C@@H](CC1CCCCC1)N1C[C@@H]([C@@H](C)O)N(CC2CCC(C(C)(C)C)CC2)C1=N (stereo not given in full) | 150 nM | 220 nM | 41% | 300 nM | – | Kb (Melanocortin receptor 4 [1]): 1260 nM
CC(C)CCCN1C(=N)N([C@H](CC2CCCCC2)CN2CCC[C@H]2CN2C(=N)NC[C@H]2C(C)C)C[C@H]1C(C)C | 1700 nM | – | 51% | 6100 nM | 51% | –
CC(C)CCCN1C(=N)N([C@H](CC2CCCCC2)CN2CCC[C@H]2CN2C(=N)NC[C@H]2C(C)C)C[C@H]1[C@@H](C)O | 740 nM | 5200 nM | – | 700 nM | – | –
CCC[C@@H]1CN([C@H](CC2CCCCC2)CN2CCC[C@H]2CN2C(=N)NC[C@H]2C(C)C)C(=N)N1CC1CCC(C(C)(C)C)CC1 (stereo not given in full) | 540 nM | 350 nM | 50% | – | – | Kb (Melanocortin receptor 4 [1]): 1580 nM; Emax ([2]; filed as agonist): 51%
CCC[C@@H]1CN([C@H](CC2CCCCC2)CN2CCC[C@H]2CN2C(=N)NC[C@H]2CC(C)C)C(=N)N1CC1CCC(C(C)(C)C)CC1 (stereo not given in full) | 530 nM | – | 65% | 500 nM | 75% | –
CC(C)[C@@H]1CNC(=N)N1C[C@@H]1CCCN1C[C@@H](CC1CCCCC1)N1C[C@@H]([C@@H](C)O)N(CC23CC4CC(CC(C4)C2)C3)C1=N | 600 nM | 370 nM | 49% | 200 nM | – | Kb (Melanocortin receptor 4 [1]): 1580 nM
CCC[C@@H]1CN([C@H](Cc2ccccc2)CN2CCC[C@H]2CN2C(=N)NC[C@H]2CC(C)C)C(=N)N1CC1CCC(C(C)(C)C)CC1 (stereo not given in full) | 480 nM | – | – | – | 73% | Emax [2]: 38%; Emax [3]: 28%
CC(C)[C@@H]1CNC(=N)N1C[C@@H]1CCCN1C[C@@H](CC1CCCCC1)N1C[C@@H](C(C)C)N(CC23CC4CC(CC(C4)C2)C3)C1=N | 580 nM | 3700 nM | 40% | 300 nM | – | –
CC(C)CCCN1C(=N)N([C@H](CC2CCCCC2)CN2CCC[C@H]2CN2C(=N)NC[C@H]2CC(C)C)C[C@H]1[C@@H](C)O | 630 nM | – | 10% | 7300 nM | 58% | –
CC(C)CCCN1C(=N)N([C@H](Cc2ccccc2)CN2CCC[C@H]2CN2C(=N)NC[C@H]2CC(C)C)C[C@H]1C(C)C | 1260 nM | – | 10% | – | – | –
CC(C)CCCN1C(=N)N([C@H](CC2CCCCC2)CN2CCC[C@H]2CN2C(=N)NC[C@H]2CC(C)C)C[C@H]1C(C)C | 1850 nM | – | 51% | – | – | Emax ([2]; filed as agonist): 50%; Emax [5]: 33%
CSCC[C@H](NC(=O)[C@H](CO)NC(=O)[C@H](Cc1ccc(O)cc1)NC(=O)[C@@H](N)CO)C(=O)N[C@@H](CCC(=O)O)C(=O)N[C@@H](Cc1c[nH]cn1)C(=O)N[C@@H](Cc1ccccc1)C(=O)N[C@@H](CCCN=C(N)N)C(=O)N[C@@H](Cc1c[nH]c2ccccc12)C(=O)NCC(=O)N[C@@H](CCCCN)C(=O)N1CCC[C@H]1C(=O)N[C@H](C(=O)O)C(C)C | 0.7 nM | – | – | – | – | EC50 (Melanocortin receptor 4 [6]): 1.6 nM
CC(C)C[C@@H]1CNC(=N)N1C[C@@H]1CCCN1C[C@@H](CC1CCCCC1)N1C[C@@H](C(C)C)N(CC23CC4CC(CC(C4)C2)C3)C1=N | 500 nM | – | 50% | 570 nM | 70% | –
CCC[C@@H]1CN([C@H](Cc2ccccc2)CN2CCC[C@H]2CN2C(=N)NC[C@H]2CC(C)C)C(=N)N1CC12CC3CC(CC(C3)C1)C2 | 610 nM | – | – | 7000 nM | 74% | EC50 (Melanocortin receptor 4 [6]): 1330 nM
CCC[C@@H]1CN([C@H](Cc2ccccc2)CN2CCC[C@H]2CN2C(=N)NC[C@H]2C(C)C)C(=N)N1CC1CCC(C(C)(C)C)CC1 (stereo not given in full) | 940 nM | 6200 nM | – | 2300 nM | – | Emax [3]: 27%
CCC[C@@H]1CN([C@H](CC2CCCCC2)CN2CCC[C@H]2CN2C(=N)NC[C@H]2CC(C)C)C(=N)N1CCCC(C)C | 1800 nM | – | – | 2300 nM | 58% | EC50 (Melanocortin receptor 4 [6]): 6700 nM
O=C(N[C@@H](Cc1ccc(Cl)cc1)C(=O)N1CCC(Cn2cncn2)(C2CCCCC2)CC1)[C@H]1Cc2ccccc2CN1 | – | – | – | – | – | EC50 (Melanocortin receptor 4 [6]): 0.9 nM
CC(C)C[C@@H]1CNC(=N)N1C[C@@H]1CCCN1C[C@@H](CC1CCCCC1)N1C[C@@H]([C@@H](C)O)N(CC23CC4CC(CC(C4)C2)C3)C1=N | 340 nM | 240 nM | 55% | 330 nM | – | EC50 (Melanocortin receptor 4 [6]): 650 nM
CCC[C@@H]1CN([C@H](CC2CCCCC2)CN2CCC[C@H]2CN2C(=N)NC[C@H]2CC(C)C)C(=N)N1CC12CC3CC(CC(C3)C1)C2 | 470 nM | – | 51% | – | 67% | Emax ([2]; filed as agonist): 70%
